OXTR potentiate: potentiates the human oxytocin receptor response | P30559 | CHO-OTR cells, Fluo-8 calcium fluorescence, potentiator mode; 0% = oxytocin EC15, 100% = EC100 | activation, % at 3 µM | actives 0.061% (n = 320,000);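 active = activation above that plate's cutoff, the mean activation of tested compounds plus 3 SD, cut at about 6.6% in these data, passing the limit was not always enough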
Target sequence (P30559 whole entry, looked up): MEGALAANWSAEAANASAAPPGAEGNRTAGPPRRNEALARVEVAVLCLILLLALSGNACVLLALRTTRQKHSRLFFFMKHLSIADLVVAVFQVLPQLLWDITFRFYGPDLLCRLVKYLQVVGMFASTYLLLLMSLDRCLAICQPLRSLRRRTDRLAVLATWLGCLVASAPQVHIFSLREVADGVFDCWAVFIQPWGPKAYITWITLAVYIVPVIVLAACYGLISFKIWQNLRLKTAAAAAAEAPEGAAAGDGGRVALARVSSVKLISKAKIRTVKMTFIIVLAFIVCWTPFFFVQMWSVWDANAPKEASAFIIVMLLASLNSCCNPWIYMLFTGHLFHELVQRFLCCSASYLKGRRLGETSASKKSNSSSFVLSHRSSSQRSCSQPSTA
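test system = CHO-OTR cells, human receptor | compound = single-point 3.0 µM | schedule = 6 min compound pre-incubation at room temperature, 100 s kinetic read | signal = Fluo-8 no-wash calcium dye fluorescence, excitation 470-495 nm, emission 515-575 nm | repeats = single well per compound, singlicate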
TAAR1 agonist: human TAAR1 agonism | CHO RD-HGA16 TAAR1, Fluo-8 calcium fluorescence; vehicle wells 0%, saturating PEA agonist 100% | activation, % at 3 µM | actives 0.99% (n = 360,000);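 active = activation above the mean activation of all test compounds in the run plus 3 SD, cut at about 38% in these data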
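Repeats: no replicates (n 1) | Material: CHO-derived RD-HGA16 cells with stable Gα16 and human TAAR1 | Technique: Kinetic Fluo-8 calcium fluorescence | Schedule: 17-24 h seeding, 75 min 37 °C dye, 30 min RT | Evaluation: % activation from peak over basal fluorescence ratio, DMSO-to-PEA scaled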
TAAR1 antagonist: antagonists of human TAAR1 | Q96RJ0 | CHO RD-HGA16 TAAR1, Fluo-8 calcium fluorescence, antagonist | inhibition, % at 3 µM | actives 1.5% (n = 360,000) | AID 624466;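 active = inhibition above a per-plate cutoff, the mean inhibition of test compounds on that plate plus 3 SD, cut at about 49% in these data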
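Test system: RD-HGA16 CHO cells with stable hTAAR1 and Gα16 / Probe or stimulus: EC80 β-phenethylamine stimulus / Times: seeding 17-24 h prior, 75-min 37 °C, 30-min RT dye loading / Detection: Fluo-8 calcium-sensitive fluorescence / Read-out basis: % inhibition scaled between DMSO and EC80 PEA controls / Repeats: singlicate, one well per test compound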
V1aR counter: activates human V1a receptor in oxytocin agonist counter-screen; P37288; CHO-V1R cells, Fluo-8 calcium fluorescence, agonist mode; 0% DMSO, 100% 3 nM vasopressin; activation, % at 3 µM; actives 0.25% (n = 320,000); AID 2797;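 active = activation above the mean activation of all tested compounds plus 3 SD, per screening run, cut at about 20% in these data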;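 also: signal is peak over basal fluorescence ratio across a 100 second FLIPR read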
OXTR ag: human OXTR agonism; actives 0.32% (n = 320,000); CHO-OTR cells, Fluo-8 calcium fluorescence; normalized: DMSO 0%, oxytocin 100%; P30559; AID 2435; activation, % at 3 µM;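 active = activation above the mean of all tested compounds plus 3 SD, cutoff set per screening run, cut at about 20% in these data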;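 also: peak over basal fluorescence ratio from a 100 s FLIPR kinetic read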
Numbers stand for hits; i = inactive; nt = no result shown. Sampled rows, rich in hits. Any-hit rate of the full collection: about 2.3%.

SMILES	OXTR potentiate	TAAR1 agonist	TAAR1 antagonist	V1aR counter	OXTR ag
COC(=O)c1ccc(CNC(=O)c2ccc(S(=O)(=O)N(C)c3ccccc3OC)cc2)cc1	i	i	57	i	i
Cc1ccc(NC(=O)NCc2ccco2)cc1[N+](=O)[O-]	nt	i	i	nt	nt
Clc1ccccc1CSc1nncn1NC/C=C/c1ccccc1	i	i	i	i	i
C#CCN(C[C@H]1[C@H](OC(=O)NCc2ccco2)[C@H](OC(=O)NCc2ccco2)C[C@@H](C(=O)OC)[C@H]1C(=O)OC)S(=O)(=O)c1ccc(C)cc1	nt	i	i	nt	nt
COC(=O)c1ccc2nc(-c3ccco3)c(Cc3ccccc3OC)n2c1	nt	i	i	nt	nt
CCOc1nc(OCC)c2cnn(C)c2n1	i	i	i	i	i
c1nc2ccc(Cc3ccc4nc[nH]c4c3)cc2[nH]1	i	i	i	i	i
O=C(C1CCCN(S(=O)(=O)c2cccc3nsnc23)C1)N1CCCCCC1 (stereo not drawn)	i	i	i	i	i
COC(=O)/C=C1\OCc2cc(OC)c(OC)cc21	nt	i	i	nt	nt
Nc1[nH]c(C(=O)c2ccccc2)c(-c2ccc(Cl)cc2)c1C(=O)c1c[nH]c2ccc(Br)cc12	nt	i	i	nt	nt
O=C(C1CCN(S(=O)(=O)c2cccc3cccnc23)CC1)N1CCCC1	i	i	i	i	i
COc1ccc(CN2C[C@H](COCc3ccccc3)Oc3cccc(F)c3S2(=O)=O)cc1	nt	i	i	nt	nt
c1ccc2c(CCNc3ncnc4nc[nH]c34)c[nH]c2c1	i	i	59	i	i
O=C(CSc1ccc(-c2nc3ccccc3[nH]2)cn1)Nc1ccc(S(=O)(=O)N2CCCC2)cc1	i	i	51	i	i
CCOC(=O)c1ccc(NC(=S)NCCc2ccccc2)cc1	i	39	i	i	i
Cc1ccc2c(CC(=O)Nc3ccc4nc(N5CCOCC5)sc4c3)coc2c1	nt	i	i	nt	nt
C=CC[C@@H](CC(=O)N(CCO)Cc1ccccc1)C(=O)N[C@H](COC(=O)[C@@H](CC=C)Cc1ccc(F)cc1)C(C)(C)C	i	i	i	i	i
COc1cccc(C(=O)N[C@H](C(=O)N2CCC[C@H]2C(=O)NC2CCCC2)C2CCCCC2)c1	nt	i	i	nt	nt
COCCN(C(=O)COC(=O)c1ccc2ccccc2c1)c1c(N)n(Cc2ccccc2)c(=O)[nH]c1=O	nt	i	i	nt	nt
COc1ccc(N(CC(=O)NCCSCc2ccccc2C)S(=O)(=O)c2ccccc2)cc1	i	i	52	i	i
O=C(COc1cccnc1[N+](=O)[O-])N1CCc2ccccc2C1	i	i	i	i	i
CCOC(=O)C1CCCN(C(=O)Cc2c(C(=O)O)[nH]c3ccccc23)C1 (stereo not drawn)	i	39	i	i	i
Cc1ccc(/C=N/NC(=O)c2nnn(-c3nonc3N)c2C(C)C)o1	i	38	i	i	i
Cc1c(C(=O)Nc2ccccc2)sc2nc(-c3ccccc3)cn12	i	i	50.6	i	i
CCc1cc(Cn2nc(-c3ccccc3)cc2C(=O)NCc2cccs2)on1	i	i	63	i	i
SMILES	OXTR potentiate	TAAR1 agonist	TAAR1 antagonist	V1aR counter	OXTR ag
CCOc1ccc(N2C(=O)CC(SCCN)C2=O)cc1 (stereo not drawn)	i	i	i	i	i
C=CC[C@H](CC(=O)N(CCO)Cc1ccccc1)C(=O)N[C@H](COC(=O)[C@@H](CC=C)Cc1ccc(F)cc1)C(C)(C)C	i	i	51	i	i
CC1Nc2ncnc(N3CCc4ccccc4C3)c2N(Cc2ccccc2)C1=O (stereo not drawn)	nt	39	i	nt	nt
Cc1c(C(=O)N2CCCCC2)c(S(=O)(=O)NCCc2ccccc2)c(C)n1C	i	i	i	i	i
O=C(CC(=O)c1ccccc1)CC(O)(C=Cc1ccccc1)c1ccccc1 (stereo not drawn)	nt	i	51	nt	nt
C=C1C(=O)C=C2CN(C(=O)c3ccccc3)[C@@](Cc3ccc(F)cc3)(C(=O)OC)[C@@H]12	i	nt	nt	81.0	69.4
Nc1[nH]c(C(=O)c2ccccc2)c(-c2ccccc2C(F)(F)F)c1C(=O)NCc1ccc(F)cc1	nt	i	i	nt	nt
O=C(Nc1ccccc1Cl)c1ccccc1CC(O)(c1ccccc1)c1ccccc1	nt	i	53.8	nt	nt
COCOCCn1cc(CN2CCS(=O)(=O)N(Cc3ccc(-c4ccc(OC)cc4)cc3)C(C)C2=O)nn1 (stereo not drawn)	nt	i	i	nt	nt
COc1ccc(/C=C2\C(=O)NC(=S)N2C(=O)c2ccc(F)cc2)cc1	i	i	i	22	20
Fc1ccc(-c2ccc3c(c2)C2CC3CCN2)cc1 (stereo not drawn)	nt	i	i	nt	nt
C#CCNC(=O)C1=C[C@@H](c2csc3ccccc23)C[C@@H](OCc2ccc(CO)cc2)O1	i	i	54	i	i
Cc1cc(C)cc(N(CC(=O)NCCSc2ccccn2)S(=O)(=O)c2ccccc2)c1	i	i	49	i	i
O=[N+]([O-])c1ccc(O)c(/C=N/n2cnc3ccccc32)c1	i	i	i	i	20.9
C[C@H]1CN([C@@H](C)CO)S(=O)(=O)c2ccc(Br)cc2O[C@@H]1CN(C)C(=O)Cc1cccnc1	nt	i	i	nt	nt
Cc1ccc(OCC(=O)Nc2ccc(S(=O)(=O)N(C)C3CCN(C)CC3)cc2)c(C)c1	i	i	i	i	i
O=C(c1ccc(Cl)c(S(=O)(=O)N2CCc3ccccc32)c1)N1CCN(c2ccccc2O)CC1	i	i	60.6	i	i
O=C(c1cccnc1)N1CCC2CC1c1c(Cl)cccc12 (stereo not drawn)	nt	i	i	nt	nt
CN1C2CCC1/C(=C/c1cccn1C)C(=O)/C2=C\c1cccn1C	i	i	i	45	45
Cc1ccc(NC(=O)CN(C)CC(=O)Nc2cccc(F)c2)cc1S(=O)(=O)N1CCCCCC1	i	i	50	i	i
O=C(c1ccc(CS(=O)(=O)c2ccc(Br)cc2)o1)N1CCN(c2ccc(F)cc2)CC1	i	i	52.4	i	i
CCCN1CCC(=O)N([C@H](CSc2ccc(OC)cc2)c2ccccc2)CC1	i	i	i	i	i
Cc1cc(=O)oc2ccc(OCC(=O)N(Cc3ccc(F)cc3)Cc3ccco3)cc12	i	i	70	i	i
Cc1ccccc1CCNC(=O)CCn1ccc2cc(S(=O)(=O)N3CCCC3)ccc21	i	44	i	i	i
Cc1ccc(S(=O)(=O)Cc2ccc(C(=O)N3CCN(c4cc(C)ccc4C)CC3)o2)cc1	i	i	i	i	i
CC(C)c1c(C(=O)N/N=C/c2ccco2)nnn1-c1nonc1N	i	43	i	i	i
COc1ccc(-c2csc(NC(=O)C3=NN(c4ccccc4)C(=O)CC3)n2)cc1	i	i	56.6	i	i
COc1ccc(CS(=O)(=O)CC(C)(O)c2ccc(Cl)cc2)cc1 (stereo not drawn)	i	i	i	i	i

Assay outcomes as filed in PubChem.
